Tests used:
Rattus norvegicus [1] = assay: Oral diuretic activity was evaluated by measuring Na+ excretion in Rat at 9 mg/kg […] ( 0-5 hr ); type: ADME, organism-based, Urine; set-up: dose 9 mg/kg; details: in vivo, ip
Outline: (§1)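 Female Charles-River rats (150–170 g) were kept overnight on a sugar diet with water ad libitum. Compound was dissolved in DMF, then diluted with water containing Tween 80 (3 drops/100 mL) to a final 4% DMF, and given po in 5.0 mL. Rats were housed three per metabolism cage. Urine from 0–5 h was analysed for Na+, K+ and Cl−, with concurrent placebo controls. Values are mequiv × 100 per cage, geometric mean of three cages per dose.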

Canis familiaris [2] = assay: Oral diuretic activity was evaluated by measuring Na+ excretion in dog at 1 mg/kg after ip administration ( 0-6 hr ); type: ADME, organism-based, Canis lupus familiaris, Urine; set-up: dose 1 mg/kg, route intraperitoneal; details: in vivo
Outline: (§2)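 Spontaneous urine was pooled with bladder urine collected by catheterization at 6 h. Volume was measured and Na+, K+ and Cl− were determined by standard methods. Values are geometric means.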

Canis familiaris [3] = assay: Oral diuretic activity was evaluated by measuring K+ excretion in dog at 5 mg/kg after ip administration ( 0-6 hr ); type: ADME, organism-based, Canis lupus familiaris, Urine; set-up: dose 5 mg/kg, route intraperitoneal; details: in vivo; outline: as §2
Rattus norvegicus [4] = assay: Oral diuretic activity was evaluated by measuring Na+ excretion in Rat at 27 mg/kg after […] ( 0-5 hr ); type: ADME, organism-based, Urine; set-up: dose 27 mg/kg; outline: as §1
Rattus norvegicus [5] = assay: Oral diuretic activity was evaluated by measuring Na+ excretion in Rat at 3 mg/kg […] ( 0-5 hr ); type: ADME, organism-based, Urine; set-up: dose 3 mg/kg; details: in vivo, ip; outline: as §1
Rattus norvegicus [6] = assay: Oral diuretic activity was evaluated by measuring Na+ excretion in Rat at 81 mg/kg […] ( 0-5 hr ); type: ADME, organism-based, Urine; set-up: dose 81 mg/kg; outline: as §1
Canis familiaris [7] = assay: Oral diuretic activity was evaluated by measuring Na+ excretion in dog at 5 mg/kg after ip administration ( 0-6 hr ); type: ADME, organism-based, Canis lupus familiaris, Urine; set-up: dose 5 mg/kg, route intraperitoneal; details: in vivo
Outline: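 Urine collected over 0–6 h: spontaneous voids were pooled with bladder urine taken by catheterization at 6 h. Urine volume was measured, and aliquots were analysed for Na+, K+ and Cl− by standard methods. Electrolyte excretion is reported as geometric means.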

Canis familiaris [8] = assay: Compound administered intravenously at a dose of 5 mg/kg was evaluated for salidiuretic activity measured as sodium ion excretion in Dog; type: ADME, organism-based, Canis lupus familiaris, Urine; set-up: dose 5 mg/kg, route intravenous; details: in vivo, iv
Outline: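 Conditioned female mongrel dogs, postabsorptive, water-loaded (500 mL po) 1 h before sodium pentobarbital anesthesia (30 mg/kg iv). Bladder catheter; creatinine 4 g sc; phosphate–mannitol buffer pH 7.4 infused (3.0 mL/min) throughout. […] Urine Na+ measured; response scored 0–6.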

Rattus norvegicus [9] = assay: Oral diuretic activity was evaluated by measuring K+ excretion in Rat at 3 mg/kg […] ( 0-5 hr ); type: ADME, organism-based, Urine; set-up: dose 3 mg/kg
Outline: (§3)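 Female Charles-River rats (150–170 g) were kept overnight on a sugar diet with water ad libitum. Test substance was dissolved in DMF and diluted with water containing Tween 80 to a final 4% DMF vehicle, then given po in 5.0 mL. Rats were housed three per metabolism cage, and 0–5 h urine was assayed for Na⁺, K⁺ and Cl⁻ alongside concurrent placebo groups. Values are mequiv × 100 per cage, geometric means of three cages per dose.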

Rattus norvegicus [10] = assay: Oral diuretic activity was evaluated by measuring K+ excretion in Rat at 81 mg/kg after […] ( 0-5 hr ); type: ADME, organism-based, Urine; set-up: dose 81 mg/kg; details: in vivo; outline: as §3
Rattus norvegicus [11] = assay: Oral diuretic activity was evaluated by measuring K+ excretion in Rat at 9 mg/kg […] ( 0-5 hr ); type: ADME, organism-based, Urine; set-up: dose 9 mg/kg; outline: as §3
Canis familiaris [12] = assay: Oral diuretic activity was evaluated by measuring K+ excretion in dog at 1 mg/kg after […] ( 0-6 hr ); type: ADME, organism-based, Canis lupus familiaris, Urine; set-up: dose 1 mg/kg; details: in vivo; outline: as §2
Rattus norvegicus [13] = assay: Evaluated for salidiuretic activity measured as sodium ion excretion in Rat, administered orally at a dose of 50 mg/kg; type: functional, Urine; set-up: unit not given beside the values; details: route oral
Outline: (§4)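 Female Charles-River rats (150–170 g), overnight on sugar diet with water ad libitum. Compound dissolved in DMF, diluted with water containing Tween 80 (final 4% DMF), given po in 5.0 mL; concurrent vehicle placebo. Three rats per metabolism cage; 0–5 h urine analysed for Na+, K+, Cl-. Values: mequiv × 100 per cage, geometric means of three cages per dose; scored 0–6 by Na+.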

[14] = Compound administered orally at a dose of 5 mg/kg was evaluated for salidiuretic activity measured as sodium ion excretion in Rat; type: organism-based; set-up: dose 5 mg/kg; details: Urine; outline: as §4
Canis familiaris [15] = assay: Oral diuretic activity was evaluated by measuring Cl- excretion in dog at 5 mg/kg after […] ( 0-6 hr ); type: ADME, organism-based, Canis lupus familiaris, Urine; set-up: dose 5 mg/kg, route intraperitoneal; details: in vivo
[16] = Evaluated for salidiuretic activity measured as sodium ion excretion in Rat, administered orally at a dose of 16.5 mg/kg; type: organism-based; set-up: dose 16.5 mg/kg; details: Urine; outline: as §4
Rattus norvegicus [17] = assay: Oral diuretic activity was evaluated by measuring Cl- excretion in Rat at 3 mg/kg after […] ( 0-5 hr ); type: ADME, organism-based, Urine; set-up: dose 3 mg/kg, route intraperitoneal; details: in vivo
Rattus norvegicus [18] = assay: Oral diuretic activity was evaluated by measuring Cl- excretion in Rat at 9 mg/kg […] ( 0-5 hr ); type: ADME, organism-based, Urine; set-up: dose 9 mg/kg; details: in vivo; outline: as §3
Canis familiaris [19] = assay: Oral diuretic activity was evaluated by measuring Cl- excretion in dog at 1 mg/kg after […] ( 0-6 hr ); type: ADME, organism-based, Canis lupus familiaris, Urine; set-up: dose 1 mg/kg, route intraperitoneal; details: in vivo
Rattus norvegicus [20] = species: Rattus norvegicus; assay: Time taken for the decrease in arterial pressure was measured; type: functional, Artery
Rattus norvegicus [21] = assay: Maximum fall in mean arterial blood pressure was measured in SH rats when compound was administered at 30 mg/kg perorally; type: functional; details: route oral
Rattus norvegicus [22] = assay: Oral diuretic activity was evaluated by measuring K+ excretion in Rat at 27 mg/kg after po administration ( 0-5 hr ); details: in vivo
Rattus norvegicus [23] = assay: Oral diuretic activity was evaluated by measuring Cl- excretion in Rat at 27 mg/kg after po administration ( 0-5 hr ); details: in vivo
Rattus norvegicus [24] = assay: Oral diuretic activity was evaluated by measuring Cl- excretion in Rat at 81 mg/kg after po administration ( 0-5 hr ); details: in vivo
Rattus norvegicus [25] = assay: Compound administered orally at a dose of 1 mg/kg was evaluated for salidiuretic activity measured as sodium ion excretion in Rat; details: in vivo, po

## COc1c(Cl)c(O)c(CN)c(OC)c1Cl.Cl
Rattus norvegicus [1]
  Diuretic activity: 1.58
Canis familiaris [2]
  Diuretic activity: 17.78
Canis familiaris [3]
  Diuretic activity: 8
Rattus norvegicus [4]
  Diuretic activity: 1.61
Rattus norvegicus [5]
  Diuretic activity: 0.86
Rattus norvegicus [6]
  Diuretic activity: 2.17
Canis familiaris [7]
  Diuretic activity: 42.5
Canis familiaris [8]
  Diuretic activity: > 900
Rattus norvegicus [9]
  Diuretic activity: 0.26
Rattus norvegicus [10]
  Diuretic activity: 0.39
Rattus norvegicus [11]
  Diuretic activity: 0.42
Canis familiaris [12]
  Diuretic activity: 4.78
Rattus norvegicus [13]
  Diuretic activity: 3.6
[14]
  Diuretic activity: 2.6
Canis familiaris [15]
  Diuretic activity: 54.5
[16]
  Diuretic activity: 3.3
Rattus norvegicus [17]
  Diuretic activity: 1.25
Rattus norvegicus [18]
  Diuretic activity: 2.36
Canis familiaris [19]
  Diuretic activity: 24.67
Rattus norvegicus [20]
  Duration: 12 h
Rattus norvegicus [21]
  MAP: 19 mmHg
Rattus norvegicus [22]
  Diuretic activity: 0.42
Rattus norvegicus [23]
  Diuretic activity: 2.51
Rattus norvegicus [24]
  Diuretic activity: 3.26
Rattus norvegicus [25]
  Diuretic activity: 0.7

— ChEMBL document CHEMBL1121573, “2-(Aminomethyl)phenols, a new class of saluretic agents. 1. Effects of nuclear substitution” (J Med Chem, 1980)
